Converted amounts (≈) assume the structure as drawn. The source made the active and inactive calls. No cut-off for these calls is given here.
Columns and labels:
[1] = test system: Actinobacillus pleuropneumoniae; test: Antibacterial activity against Actinobacillus pleuropneumoniae after 48 hrs by CLSI protocol based broth microdilution assay; assay type: functional
Procedure, shortened: (§1)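 Strains (B. subtilis PY79, P. peoriae LMG1611, S. aureus Newman, S. agalactiae ATCC27956, E. coli ATCC25922, P. aeruginosa PA14, P. fluorescens LMG1794, X. campestris Xg, A. pleuropneumoniae) were grown overnight in TSB at 30 °C with shaking, then suspended in Mueller-Hinton broth, final OD600 0.01. Twofold-series compound, 100 to 0.78 μM, from 20 mM DMSO stock. Incubated 48 h, 30 °C, 250 rpm; OD600 read; MIC.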

Streptococcus agalactiae = test: Antibacterial activity against Streptococcus agalactiae after 48 hrs by CLSI protocol based broth microdilution assay; assay type: functional; procedure, shortened: as §1
Fusarium solani = test: Antifungal activity against Fusarium solani after 48 hrs by CLSI protocol based broth microdilution assay; assay type: functional
Procedure, shortened: (§2)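 Molds (A. niger, F. oxyporum, F. solani, Mucorales TM29) were grown 4 days at 25 °C on PDA, and spores were harvested in sterile water and counted by hemacytometer. Spores (2 × 10⁴ mL⁻¹) went into L-glutamine RPMI 1640, MOPS-buffered to pH 7.0, with serially diluted compound (top 100 μM). Incubated 2 days at room temperature; OD600 read; MIC.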

Cryptococcus neoformans = test: Antifungal activity against Cryptococcus neoformans after 48 hrs by CLSI protocol based broth microdilution assay; assay type: functional
Fusarium oxysporum = test: Antifungal activity against Fusarium oxysporum after 48 hrs by CLSI protocol based broth microdilution assay; assay type: functional; procedure, shortened: as §2
Mucorales = test: Antifungal activity against Mucorales after 48 hrs by CLSI protocol based broth microdilution assay; assay type: functional; procedure, shortened: as §2
Pseudomonas fluorescens = test: Antibacterial activity against Pseudomonas fluorescens after 48 hrs by CLSI protocol based broth microdilution assay; assay type: functional; procedure, shortened: as §1
Escherichia coli = test: Antibacterial activity against Escherichia coli after 48 hrs by CLSI protocol based broth microdilution assay; assay type: functional; procedure, shortened: as §1
Staphylococcus aureus = test: Antibacterial activity against Staphylococcus aureus after 48 hrs by CLSI protocol based broth microdilution assay; assay type: functional; procedure, shortened: as §1
Xanthomonas campestris = test: Antibacterial activity against Xanthomonas campestris after 48 hrs by CLSI protocol based broth microdilution assay; assay type: functional; procedure, shortened: as §1
Bacillus subtilis = test: Antibacterial activity against Bacillus subtilis after 48 hrs by CLSI protocol based broth microdilution assay; assay type: functional; procedure, shortened: as §1
Aspergillus niger = test: Antifungal activity against Aspergillus niger after 48 hrs by CLSI protocol based broth microdilution assay; assay type: functional; procedure, shortened: as §2
Candida albicans = test: Antifungal activity against Candida albicans after 48 hrs by CLSI protocol based broth microdilution assay; assay type: functional
[2] = Antibacterial activity against Paenibacillus peoriae after 48 hrs by CLSI protocol based broth microdilution assay; assay type: functional; procedure, shortened: as §1
Pseudomonas aeruginosa = test: Antibacterial activity against Pseudomonas aeruginosa after 48 hrs by CLSI protocol based broth microdilution assay; assay type: functional; procedure, shortened: as §1
[3] = test system: hmqA (Burkholderia ambifaria); test: Inhibition of beta-galactosidase hmqA mutant (Burkholderia ambifaria) by lacZ reporter gene assay

MIC [1] | MIC (Streptococcus agalactiae) | MIC (Fusarium solani) | MIC (Cryptococcus neoformans) | MIC (Fusarium oxysporum) | MIC (Mucorales) | MIC (Pseudomonas fluorescens) | MIC (Escherichia coli) | MIC (Staphylococcus aureus) | MIC (Xanthomonas campestris) | MIC (Bacillus subtilis) | MIC (Aspergillus niger) | MIC (Candida albicans) | MIC [2] | MIC (Pseudomonas aeruginosa) | Activity [3] | Structure (SMILES)
1.56 µM (≈ 0.423 µg/mL) | 1.56 µM (≈ 0.423 µg/mL) | > 100 µM | 50 µM (≈ 13.6 µg/mL) | > 100 µM | > 100 µM | 50 µM (≈ 13.6 µg/mL) | 25 µM (≈ 6.78 µg/mL) | 1.56 µM (≈ 0.423 µg/mL) | 6.25 µM (≈ 1.7 µg/mL) | 1.56 µM (≈ 0.423 µg/mL) | > 100 µM | > 100 µM | 1.56 µM (≈ 0.423 µg/mL) | 50 µM (≈ 13.6 µg/mL) | – | CCCC/C=C/Cc1c(C)c(=O)c2ccccc2n1O
1.56 µM (≈ 0.445 µg/mL) | 1.56 µM (≈ 0.445 µg/mL) | > 100 µM | 12.5 µM (≈ 3.57 µg/mL) | > 100 µM | > 100 µM | 25 µM (≈ 7.13 µg/mL) | 6.25 µM (≈ 1.78 µg/mL) | 1.56 µM (≈ 0.445 µg/mL) | 3.13 µM (≈ 0.893 µg/mL) | 1.56 µM (≈ 0.445 µg/mL) | > 100 µM | > 100 µM | 1.56 µM (≈ 0.445 µg/mL) | 25 µM (≈ 7.13 µg/mL) | – | CCCCC/C=C/Cc1c(C)c(=O)c2ccccc2n1O
1.56 µM (≈ 0.42 µg/mL) | 1.56 µM (≈ 0.42 µg/mL) | > 100 µM | 1.56 µM (≈ 0.42 µg/mL) | > 100 µM | 12.5 µM (≈ 3.37 µg/mL) | 25 µM (≈ 6.73 µg/mL) | 100 µM (≈ 26.9 µg/mL) | 1.56 µM (≈ 0.42 µg/mL) | 100 µM (≈ 26.9 µg/mL) | 1.56 µM (≈ 0.42 µg/mL) | > 100 µM | > 100 µM | 12.5 µM (≈ 3.37 µg/mL) | 50 µM (≈ 13.5 µg/mL) | Active | CCCCC/C=C/Cc1[nH]c2ccccc2c(=O)c1C
3.13 µM (≈ 0.799 µg/mL) | 1.56 µM (≈ 0.398 µg/mL) | > 100 µM | 3.13 µM (≈ 0.799 µg/mL) | 12.5 µM (≈ 3.19 µg/mL) | 6.25 µM (≈ 1.6 µg/mL) | 25 µM (≈ 6.38 µg/mL) | 100 µM (≈ 25.5 µg/mL) | 1.56 µM (≈ 0.398 µg/mL) | 100 µM (≈ 25.5 µg/mL) | 1.56 µM (≈ 0.398 µg/mL) | > 100 µM | > 100 µM | 12.5 µM (≈ 3.19 µg/mL) | > 100 µM | Active | CCCC/C=C/Cc1[nH]c2ccccc2c(=O)c1C
1.56 µM (≈ 0.442 µg/mL) | 1.56 µM (≈ 0.442 µg/mL) | 6.25 µM (≈ 1.77 µg/mL) | 1.56 µM (≈ 0.442 µg/mL) | 12.5 µM (≈ 3.54 µg/mL) | 12.5 µM (≈ 3.54 µg/mL) | 50 µM (≈ 14.2 µg/mL) | 100 µM (≈ 28.3 µg/mL) | 1.56 µM (≈ 0.442 µg/mL) | 100 µM (≈ 28.3 µg/mL) | 1.56 µM (≈ 0.442 µg/mL) | > 100 µM | > 100 µM | 12.5 µM (≈ 3.54 µg/mL) | > 100 µM | – | CCCCCC/C=C/Cc1[nH]c2ccccc2c(=O)c1C
1.56 µM (≈ 0.467 µg/mL) | 1.56 µM (≈ 0.467 µg/mL) | > 100 µM | 6.25 µM (≈ 1.87 µg/mL) | > 100 µM | > 100 µM | 25 µM (≈ 7.49 µg/mL) | 6.25 µM (≈ 1.87 µg/mL) | 1.56 µM (≈ 0.467 µg/mL) | 12.5 µM (≈ 3.74 µg/mL) | 3.13 µM (≈ 0.937 µg/mL) | > 100 µM | > 100 µM | 1.56 µM (≈ 0.467 µg/mL) | 12.5 µM (≈ 3.74 µg/mL) | – | CCCCCC/C=C/Cc1c(C)c(=O)c2ccccc2n1O

Reference: ChEMBL document CHEMBL4665692, “Synthesis and Antimicrobial Activity of Burkholderia-Related 4-Hydroxy-3-methyl-2-alkenylquinolines (HMAQs) and Their N-Oxide Counterparts” (2020)
